In ChEMBL document CHEMBL1148948, “Biotransformation of nobiletin by Aspergillus niger and the antimutagenic activity of a metabolite, 4'-hydroxy-5,6,7,8,3'-pentamethoxyflavone” (2004):
Calls of active or inactive are those of the source.

Columns and labels:
Type in all cases: functional, organism-based
Details in all cases: Salmonella enterica subsp. enterica serovar Typhimurium
Salmonella typhimurium [1] = experiment: Antimutagenic activity in Salmonella Typhimurium TA1535 carrying pSK1002 containing umuC'-lacZ fused gene assessed as suppression of Trp-P-1-induced SOS response to alteration in DNA synthesis measured by beta-galactosidase activity by Umu test
In short: (§1)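 S. typhimurium TA1535/pSK1002 (umuC′-′lacZ fusion on the plasmid). The overnight culture was diluted 50-fold in fresh TGA medium and grown at 37 °C to A600 0.25-0.30. SOS induction was read as β-galactosidase activity in Miller units. The S9 mix used rat liver S9 (phenobarbital/5,6-benzoflavone-pretreated males) with G-6-P, NADH and NADPH cofactors.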

Salmonella typhimurium [2] = experiment: Antimutagenic activity in Salmonella Typhimurium TA1535 carrying pSK1002 containing umuC'-lacZ fused gene assessed as suppression of MeIQ-induced SOS response to alteration in DNA synthesis measured by beta-galactosidase activity by Umu test; in short: as §1
Salmonella typhimurium [3] = experiment: Antimutagenic activity in Salmonella Typhimurium TA1535 carrying pSK1002 containing umuC'-lacZ fused gene assessed as suppression of 0.1 j/M2 UV light-induced SOS response to alteration in DNA synthesis measured by beta-galactosidase activity by Umu test; in short: as §1
Salmonella typhimurium [4] = experiment: Antimutagenic activity in Salmonella Typhimurium TA1535 carrying pSK1002 containing umuC'-lacZ fused gene assessed as suppression of furyfuramide-induced SOS response to alteration in DNA synthesis measured by beta-galactosidase activity by Umu test; in short: as §1

Measured: Activity

COc1ccc(-c2cc(=O)c3c(OC)c(OC)c(OC)c(OC)c3o2)cc1OC
active: all assays above
